These results are taken from ChEMBL document CHEMBL1147227, “Annularins A-H: new polyketide metabolites from the freshwater aquatic fungus Annulatascus triseptatus” (2003).

For assay [1], the system named is Bacillus subtilis. The experiment in a line: Antibacterial activity against Bacillus subtilis ATCC 6051 at 200 ug/disk by standard disk assay. The format is functional. The note with it: read-out: IZ. In short, it runs like this:
(§1)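 Paper-disk diffusion assay with 200 µg of test material loaded per disk. Activity was read as the zone of inhibition, recorded in mm.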

Assay [2] concerns Staphylococcus aureus. The experiment in a line: Antibacterial activity against Staphylococcus aureus ATCC 29213 at 200 ug/disk by standard disk assay. It counts as functional. The note with it: read-out: IZ. The procedure, abridged:
as §1

Assay [3] deals with Candida albicans. Nature of the assay: Antifungal activity against Candida albicans ATCC 90029 at 200 ug/disk by standard disk assay. It counts as functional, organism-based.
In assay [4] the test system is Aspergillus flavus. Nature of the assay: Antifungal activity against Aspergillus flavus NRRL 6541 at 200 ug/disk by standard disk assay. It counts as functional, organism-based.

SMILES strings stand for the structures. Calls of active or inactive are those of the source. The calls are words filed in the database; no cut-off is given here.

Take `CC[C@H](O)c1oc(=O)cc(OC)c1CO`: the zone of inhibition at 200 µg/disc in assay [1] came to 8 mm; in assay [2], 14 mm. In addition, the result in assay [3] was inactive.
`CCC1OC(=O)c2c(OC)cc(=O)oc21` (stereo not drawn) [ANNULARIN F]: the zone of inhibition at 200 µg/disc in assay [1] came to 8 mm. Besides, the outcome in assay [3] was inactive.
On to `CCCc1oc(=O)cc(OC)c1CO`, for which the zone of inhibition at 200 µg/disc in assay [1] is 8 mm. Further, the outcome in assay [3] was inactive.
For the compound `CCCc1oc(=O)cc(OC)c1C`, the outcome in assay [4] was inactive.
